From PubChem BioAssay
sPLA2-III inh: Inhibits HGIII-sPLA2 liposome hydrolysis, primary screen. Q9NZ20. QFRET BODIPY PC-A2 liposome hydrolysis, fluorescence. inhibition, % at 12.2 µM. 370,000 tested, 0.56% active. AID 743126;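 active = inhibition above mean plus 3 SD of compounds lying within the high and low control bounds, cut at about 19% in these data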
PLCb3 inh: inhibitors of human phospholipase C beta3; Q01970; Purified PLC-beta3, fluorogenic substrate, fluorescence; inhibition, % at 12.2 µM; 370,000 tested, 0.18% active; in the data active = inhibition above about 11%
Target sequence (Q01970 whole entry, looked up): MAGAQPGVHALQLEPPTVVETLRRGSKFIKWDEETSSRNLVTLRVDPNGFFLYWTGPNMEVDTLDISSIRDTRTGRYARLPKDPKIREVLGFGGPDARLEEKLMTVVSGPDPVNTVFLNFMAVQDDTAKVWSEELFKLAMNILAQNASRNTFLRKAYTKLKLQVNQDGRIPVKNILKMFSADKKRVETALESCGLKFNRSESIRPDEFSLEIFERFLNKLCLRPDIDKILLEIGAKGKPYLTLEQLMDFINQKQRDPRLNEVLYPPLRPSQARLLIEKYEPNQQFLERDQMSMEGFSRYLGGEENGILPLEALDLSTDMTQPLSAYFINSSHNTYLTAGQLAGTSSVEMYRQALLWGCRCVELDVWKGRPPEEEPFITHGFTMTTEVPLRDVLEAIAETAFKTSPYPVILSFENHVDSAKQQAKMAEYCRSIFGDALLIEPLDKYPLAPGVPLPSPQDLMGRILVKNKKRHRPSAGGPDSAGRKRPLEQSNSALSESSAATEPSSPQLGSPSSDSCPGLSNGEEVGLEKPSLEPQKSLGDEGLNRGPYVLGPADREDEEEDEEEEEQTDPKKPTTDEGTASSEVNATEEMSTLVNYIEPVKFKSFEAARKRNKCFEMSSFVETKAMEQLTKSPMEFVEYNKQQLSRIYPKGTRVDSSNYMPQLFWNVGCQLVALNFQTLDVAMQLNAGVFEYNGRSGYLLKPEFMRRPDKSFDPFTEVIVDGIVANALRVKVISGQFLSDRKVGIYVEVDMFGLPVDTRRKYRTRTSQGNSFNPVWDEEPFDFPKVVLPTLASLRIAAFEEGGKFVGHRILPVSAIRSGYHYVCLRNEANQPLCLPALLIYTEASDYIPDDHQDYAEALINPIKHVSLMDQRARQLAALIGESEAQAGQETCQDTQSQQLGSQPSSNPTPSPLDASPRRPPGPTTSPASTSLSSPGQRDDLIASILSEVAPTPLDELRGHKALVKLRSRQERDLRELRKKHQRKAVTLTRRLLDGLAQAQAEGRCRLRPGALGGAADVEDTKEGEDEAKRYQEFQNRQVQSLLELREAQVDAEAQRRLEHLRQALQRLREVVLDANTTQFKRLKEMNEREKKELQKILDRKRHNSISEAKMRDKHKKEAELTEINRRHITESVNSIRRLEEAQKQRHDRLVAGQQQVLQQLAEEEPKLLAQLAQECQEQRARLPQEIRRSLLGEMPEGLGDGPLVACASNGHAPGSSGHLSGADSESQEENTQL
ASAP1 inh: blocks human ASAP1-stimulated Arf1 GTP hydrolysis | inhibition, % at 16.5 µM | Q9ULH1 | 360,000 tested, 0.19% active | GDP FP detection; in the data active = inhibition above about 25%
PLCg1 inh: PLC-gamma1 (human) inhibition, primary screen | inhibition, % at 12.2 µM | 370,000 tested, 0.84% active | purified PLC-gamma1, fluorogenic substrate, fluorescence | AID 720700; in the data active = inhibition above about 9.5%
ARFGAP1 inh: rat ARFGAP1 inhibition; Arfgap1-stimulated ARF1 GTP hydrolysis, GDP FP detection; inhibition, % at 16.5 µM; 360,000 tested, 0.26% active;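 active = inhibition above a per-plate limit, mean inhibition of low control wells plus 3 SD, cut at about 25% in these data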
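Material: truncated rat Arfgap1 GAP domain; Incubation: compound-enzyme preincubation 20 min, reaction 120 min, detection 60 min, 25 °C; Read-out: percent inhibition of Arfgap1-stimulated GTP hydrolysis; Technique: FP, GDP Alexa 633 tracer displaced from anti-GDP antibody, 620/688 nm; Controls: No-Arfgap1 wells (100%) versus DMSO full-reaction wells (0%); Replication: single well per compound.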
sPLA2 confirm: human GIII-sPLA2 inhibition, confirmation | 2,000 tested, 34% active | shares compounds with sPLA2-III inh | inhibition, % at 12.2 µM | recombinant hGIII-sPLA2, BODIPY PC-A2 QFRET fluorescence;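 active = mean inhibition across triplicates above the hit cutoff set in the earlier primary screen, cut at about 19% in these data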
535nm interf: optically interferes with 535nm fluorescence in sPLA2 counter-screen. shares compounds with sPLA2-III inh. BODIPY FL product fluorescence interference, QFRET. inhibition, % at 12.2 µM. 2,000 tested, 8.5% active;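 active = average inhibition above the solvent-only control mean plus 3 SD, cut at about 6% in these data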
BODIPY interf DR: counter-screen for HGIII-sPLA2 inhibitors: 535nm fluorescence interference, dose response. shares compounds with sPLA2-III inh. BODIPY FL product fluorescence interference, cell-free. AID 743455. IC50, µM. 240 tested, under 10 active;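 active = IC50 at or below 10 µM; inactive = IC50 above 10 µM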
Numbers stand for hits; - = inactive; . = no result given. A selection: hits, their analogues and other compounds. The true share with any hit is near 1.9%.

SMILES | sPLA2-III inh | PLCb3 inh | ASAP1 inh | PLCg1 inh | ARFGAP1 inh | sPLA2 confirm | 535nm interf | others
S=c1[nH]c2ccccc2n2cccc12 | - | - | - | - | - | . | .
CP(C)(=O)CCP(=O)(c1ccccc1)c1ccccc1 | 19.4 | - | - | - | - | - | -
COc1c(C(C)(C)C)cc(S(=O)(=O)N2c3ccccc3C[C@H]2C)cc1C(C)(C)C | - | - | . | - | . | . | .
C=CCn1c(-c2csc3c2CCC(C)C3)n[nH]c1=S (stereo not given) | 20.8 | - | - | - | - | 19.9 | -
CS(=O)(=O)Oc1ccc(/C=N/NC(=O)c2ccncc2)cc1 | 19.3 | - | - | - | - | - | -
COc1ccc(-c2noc(C3CCCN(C(=O)Nc4cc(C)cc(C)c4)C3)n2)cc1 (stereo not given) | - | - | . | - | . | . | .
COc1ccc(CN2CCc3c([nH]c4ccccc34)C2)cc1Br | 27.2 | - | - | - | - | - | -
CC(C)c1cc(C(=O)NCc2ccc(F)cc2)c(N)s1 | 21.2 | - | - | - | - | 23.7 | -
COC(=O)Cc1nnn2c1[C@@H](C)[C@@H](c1ccccc1Br)O[C@@H](C)C2 | - | - | - | - | - | . | .
CCN(CC(=O)NC(C)(C)C)C(=O)CCl | 20 | - | - | - | - | - | -
Cc1ccc(NC(=O)/C=C\C(=O)O)c([N+](=O)[O-])c1 | 20.9 | - | - | - | - | - | -
COc1cccc(CNC(=O)[C@H]2CCCN2C(=O)[C@H]2CCCN2C(=O)c2ccccc2C(F)(F)F)c1 | - | - | - | - | - | . | .
COc1cccc(C(=O)NNC(=S)NC2CCCCC2)c1 | - | - | - | - | - | . | .
COC(=O)[C@]12C[C@H](CC(=O)NCCc3ccccc3OC)C(=O)N(CCC3=CCCCC3)C1=C[C@H](C(C)C)O[C@@H]2C1CC1 | - | - | . | - | . | . | .
O=C(O)C1CC=CCC1C(=O)N1CCN(c2nc(-c3ccccc3Cl)c3cc(Br)ccc3n2)CC1 (stereo not given) | 24 | - | - | - | - | - | -
S=c1[nH]nc2ccc3ccccc3n12 | 26 | - | - | - | - | 23 | -
CCCC/C=C1/[C@@H](CC)N(Cc2ccc(OC)cc2OC)C2=N[C@@H](c3ccccc3)CC(=O)N21 | - | - | . | - | . | . | .
COc1ccc(NC(=O)CN(c2ccc(C)cc2)S(=O)(=O)c2c(C)nn(C)c2C)cc1 | - | - | - | - | - | . | .
O=[N+]([O-])c1ccc(-c2cn(-c3ccccc3F)c(=S)[nH]2)cc1 | - | - | - | - | - | . | .
CCCCCCCCN1CCS(=O)(=O)N(Cc2ccccc2)C(C(=O)OC)C1 (stereo not given) | - | - | . | - | . | . | .
CC1(C)CCCN(C(=O)c2ccc3c(c2NCCO)C(=O)c2ccccc2C3=O)C1 | 26 | - | - | - | - | 36 | - | BODIPY interf DR=-
CC(C)(C)C(=O)C[n+]1ccc(C(N)=O)cc1 | 25.6 | - | - | - | - | - | -
NCCc1nnc(SCC(=O)Nc2ccc(Br)cc2)o1 | - | - | - | - | - | . | .
COc1ccccc1N1CCN(CCN2C(=O)CC3(CCCC3)CC2=O)CC1 | 20 | - | - | - | - | - | -
CCC[C@H]1[C@@H](NCc2cccs2)CC[C@@]23CCCN2C(=O)CCC[C@@H]13 | - | - | . | - | . | . | .
SMILES | sPLA2-III inh | PLCb3 inh | ASAP1 inh | PLCg1 inh | ARFGAP1 inh | sPLA2 confirm | 535nm interf | others
CCOc1ccc(NC(=S)NN2C(C)CCCC2C)cc1 (stereo not given) | 22 | - | - | - | - | - | -
COC(=O)c1cn(-c2ccc3c(c2)[C@@]2(CC(=O)N(C)C2c2ccccc2)C(=O)N3CC(C)C)nn1 (stereo not given in full) | - | - | . | - | . | . | .
CCc1ccc(OCCNc2cc(N3CCNC(C)C3)ccc2[N+](=O)[O-])cc1 (stereo not given) | 26.3 | - | - | - | - | - | -
COc1ccc(CSC2=C(C#N)C(=O)NC3(CCCCC3)S2)cc1 | - | - | - | - | - | . | .
CCCCOC(=O)Nc1ccccc1C(=O)N1CCCC1 | 21.7 | - | - | - | - | - | -
CN1C(=O)C2(c3ccccc31)c1c(oc3ccccc3c1=O)C(=O)N2CCCO (stereo not given) | 21 | - | - | - | - | - | -
